Results as given in ChEMBL document CHEMBL2331234, “Novel analgesic/anti-inflammatory agents: 1,5-diarylpyrrole nitrooxyalkyl ethers and related compounds as cyclooxygenase-2 inhibiting nitric oxide donors” (J Med Chem, 2013).
Active and inactive are the calls of the source. The calls are words filed in the database; no cut-off is given here.

Assays:
Rattus norvegicus [1] = experiment: Antiinflammatory activity in Sprague-Dawley/Wistar rat assessed as decrease in carrageenan-induced paw edema at 10 mg/kg, po administered 3 hrs 30 mins after carrageenan-challenge measured after 60 mins (reference value: 2.48 +/- 0.06 mL); assay type: functional
Rattus norvegicus [2] = experiment: Antiinflammatory activity in Sprague-Dawley/Wistar rat assessed as decrease in carrageenan-induced paw edema at 3 mg/kg, po administered 3 hrs 30 mins after carrageenan-challenge measured after 60 mins (reference value: 2.48 +/- 0.06 mL); assay type: functional
Rattus norvegicus [3] = experiment: Antiinflammatory activity in Sprague-Dawley/Wistar rat assessed as decrease in carrageenan-induced hyperalgesia at 10 mg/kg, po administered 4 hrs after carrageenan-challenge measured after 30 mins (reference value: 34.8 +/- 3.0 g); assay type: functional
Rattus norvegicus [4] = experiment: Antiinflammatory activity in Sprague-Dawley/Wistar rat assessed as decrease in carrageenan-induced hyperalgesia at 3 mg/kg, po administered 4 hrs after carrageenan-challenge measured after 60 mins (reference value: 33.9 +/- 3.7 g); assay type: functional
Rattus norvegicus [5] = experiment: Antiinflammatory activity in Sprague-Dawley/Wistar rat assessed as decrease in carrageenan-induced hyperalgesia at 10 mg/kg, po administered 4 hrs after carrageenan-challenge measured after 60 mins (reference value: 33.9 +/- 3.7 g); assay type: functional
Rattus norvegicus [6] = experiment: Antiinflammatory activity in Sprague-Dawley/Wistar rat assessed as decrease in carrageenan-induced hyperalgesia at 10 mg/kg, po administered 4 hrs after carrageenan-challenge measured after 120 mins (reference value: 31.4 +/- 3.7 g); assay type: functional
Rattus norvegicus [7] = experiment: Antiinflammatory activity in Sprague-Dawley/Wistar rat assessed as decrease in carrageenan-induced hyperalgesia at 3 mg/kg, po administered 4 hrs after carrageenan-challenge measured after 120 mins (reference value: 31.4 +/- 3.7 g); assay type: functional
Rattus norvegicus [8] = experiment: Antiinflammatory activity in Sprague-Dawley/Wistar rat assessed as decrease in carrageenan-induced hyperalgesia at 3 mg/kg, po administered 4 hrs after carrageenan-challenge measured after 30 mins (reference value: 34.8 +/- 3.0 g); assay type: functional
Mus musculus = experiment: Antinociceptive activity in po dosed Swiss albino mouse assessed as reduction in number of acetic acid-induced writhing counted 5 mins after acetic acid challenge counted for 10 mins; assay type: functional; details: read-out: MED
Outline: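 Male Swiss albino mice (23-25 g) dosed orally, then given 0.6% acetic acid (10 mL/kg) ip. Stretching movements counted for 10 min, starting 5 min after the acetic acid. Control group received CMC. At least 7 mice/group; mean ± SEM, ANOVA with Fisher's PLSD.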

Rattus norvegicus [9] = experiment: Antiinflammatory activity in Sprague-Dawley/Wistar rat assessed as decrease in carrageenan-induced hyperalgesia at 40 mg/kg, po administered 4 hrs after carrageenan-challenge measured after 60 mins (reference value: 33.9 +/- 3.7 g); assay type: functional
Rattus norvegicus [10] = experiment: Antiinflammatory activity in Sprague-Dawley/Wistar rat assessed as decrease in carrageenan-induced paw edema at 20 mg/kg, po administered 3 hrs 30 mins after carrageenan-challenge measured after 60 mins (reference value: 2.48 +/- 0.06 mL); assay type: functional
Aorta = experiment: Vasorelaxant activity in Wistar rat endothelium-removed thoracic aortic rings assessed as reduction of KCl-induced vasoconstriction at 0.001 uM to 10 uM treated after KCl-challenge relative to control; assay type: functional
Outline: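 Thoracic aortic rings from male Wistar rats (250-350 g), endothelium removed by rubbing; removal confirmed as <10% relaxation to ACh 10 µM in KCl 30 mM-contracted rings. Rings contracted with KCl 30 mM; at plateau, 3-fold increasing compound concentrations (1 nM-10 µM) added. Isometric tension recorded. Emax given as % of KCl tone; pIC50 as -log molar concentration halving that tone. 6-10 experiments; also run with ODQ 1 µM.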

Bos taurus = species: Bos taurus; experiment: (§1) Inhibition of interleukin 1 beta-induced glycosaminoglycan release in bovine articular cartilage of metacarpophalangeal joints of feet treated 48 hrs after interleukin 1beta-challenge by DMB colorimetric assay; assay type: functional
Outline: (§2)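 Bovine metacarpophalangeal cartilage slices (about 100 mg per well) were cultured in serum-free DMEM at 37 °C, 5% CO2, with medium changed on days 1 and 2. On day 3 the slices were challenged with IL-1β 30 ng/mL plus compound for 48 h. GAG release was measured by the DMB (Farndale) assay and expressed as % of IL-1β alone, n = 3. EC50 is given with 95% CI.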

[11] = as §1; assay type: functional, Bos taurus; outline: as §2
[12] = target: Prostaglandin G/H synthase 1 (Homo sapiens, UniProt P23219); experiment: Inhibition of COX1 in human whole blood assessed as reduction in TXB2 generation
Sequence of Prostaglandin G/H synthase 1 (Homo sapiens, UniProt P23219) (P23219 whole entry): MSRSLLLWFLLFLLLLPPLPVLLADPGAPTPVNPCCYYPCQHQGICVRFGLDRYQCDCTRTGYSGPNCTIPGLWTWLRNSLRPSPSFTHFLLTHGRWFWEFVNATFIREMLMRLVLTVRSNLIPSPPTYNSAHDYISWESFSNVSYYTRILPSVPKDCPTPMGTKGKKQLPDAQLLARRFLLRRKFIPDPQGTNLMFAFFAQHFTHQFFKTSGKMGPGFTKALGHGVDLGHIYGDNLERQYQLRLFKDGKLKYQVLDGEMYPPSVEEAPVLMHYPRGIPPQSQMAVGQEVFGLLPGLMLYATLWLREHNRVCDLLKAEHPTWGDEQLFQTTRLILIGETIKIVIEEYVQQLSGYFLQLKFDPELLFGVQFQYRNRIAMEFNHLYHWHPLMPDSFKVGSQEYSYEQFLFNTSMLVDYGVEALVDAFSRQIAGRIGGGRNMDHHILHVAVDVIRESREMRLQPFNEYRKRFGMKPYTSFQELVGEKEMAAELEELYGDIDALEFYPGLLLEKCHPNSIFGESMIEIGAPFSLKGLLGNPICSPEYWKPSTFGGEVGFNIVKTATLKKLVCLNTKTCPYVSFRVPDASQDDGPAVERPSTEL
Outline: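 Clotting assay in whole blood from three healthy volunteers with no NSAID for 2 weeks. Compounds in DMSO were added at 0.1-300 µM final. Blood clotted in glass tubes at 37 °C for 1 h. Serum TXB2 was measured by RIA as a reflection of platelet COX-1 activity driven by endogenous thrombin.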

Rattus norvegicus [13] = experiment: Antiinflammatory activity in Sprague-Dawley/Wistar osteoarthritis model rat assessed as decrease in monoiodoacetate-induced hyperalgesia at 20 mg/kg, po bid for 14 days administered from day of monoiodoacetate-challenge […] post by paw pressure test (reference value: 32.6 +/- 2.9 g); assay type: functional
[14] = target: T1, Prostaglandin G/H synthase 1 (Mus musculus, UniProt P22437); experiment: Inhibition of arachidonic acid-induced COX1 activity in mouse J774 cells assessed as decrease in PGE2 levels incubated for 15 mins prior to arachidonic acid-challenge measured after 30 mins by RIA; assay type: cell-based
T1 sequence (P22437 whole entry): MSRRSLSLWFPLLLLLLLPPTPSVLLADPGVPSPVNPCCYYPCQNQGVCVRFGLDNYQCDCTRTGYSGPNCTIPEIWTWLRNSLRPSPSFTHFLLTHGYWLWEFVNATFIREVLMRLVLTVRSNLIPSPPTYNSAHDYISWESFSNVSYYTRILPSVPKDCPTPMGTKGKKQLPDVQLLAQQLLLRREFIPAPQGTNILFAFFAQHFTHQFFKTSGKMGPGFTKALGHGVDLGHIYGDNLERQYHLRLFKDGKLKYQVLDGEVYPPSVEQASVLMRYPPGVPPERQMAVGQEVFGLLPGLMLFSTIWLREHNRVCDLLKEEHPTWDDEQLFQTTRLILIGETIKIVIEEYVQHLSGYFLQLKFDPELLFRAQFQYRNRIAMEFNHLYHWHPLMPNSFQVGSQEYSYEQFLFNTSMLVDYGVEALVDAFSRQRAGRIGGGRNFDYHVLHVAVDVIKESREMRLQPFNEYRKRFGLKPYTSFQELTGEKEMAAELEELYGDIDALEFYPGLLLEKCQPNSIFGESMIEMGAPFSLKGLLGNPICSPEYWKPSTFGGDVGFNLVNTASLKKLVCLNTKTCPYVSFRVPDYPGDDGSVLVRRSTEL
Outline: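 Cells were in DMEM with 10% FBS and adhered for 2 h at 37 °C. They were pretreated with compound (10 µM; 0.1-1 µM where inhibition exceeded 50%) for 15 min, then given 15 µM arachidonic acid for 30 min at 37 °C. Supernatant PGE2 was measured by RIA. Triplicate wells were used and the mean of three experiments reported. IC50 came from a variable-slope sigmoidal fit.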

Rattus norvegicus [15] = experiment: Antiinflammatory activity in Sprague-Dawley/Wistar rat assessed as decrease in carrageenan-induced hyperalgesia at 40 mg/kg, po administered 4 hrs after carrageenan-challenge measured after 30 mins (reference value: 34.8 +/- 3.0 g); assay type: functional
Rattus norvegicus [16] = experiment: Antiinflammatory activity in Sprague-Dawley/Wistar rat assessed as decrease in carrageenan-induced paw edema at 40 mg/kg, po administered 3 hrs 30 mins after carrageenan-challenge measured after 60 mins (reference value: 2.48 +/- 0.06 mL); assay type: functional
Rattus norvegicus [17] = experiment: Antiinflammatory activity in Sprague-Dawley/Wistar rat assessed as decrease in carrageenan-induced hyperalgesia at 20 mg/kg, po administered 4 hrs after carrageenan-challenge measured after 60 mins (reference value: 33.9 +/- 3.7 g); assay type: functional
Rattus norvegicus [18] = experiment: Antiinflammatory activity in Sprague-Dawley/Wistar osteoarthritis model rat assessed as decrease in monoiodoacetate-induced hyperalgesia at 20 mg/kg, po bid for 14 days administered from day of monoiodoacetate-challenge followed by additional compound treatment after 30 mins […] by paw pressure test (reference value: 30.4 +/- 3.1 g); assay type: functional
Rattus norvegicus [19] = experiment: Antiinflammatory activity in Sprague-Dawley/Wistar rat assessed as decrease in carrageenan-induced hyperalgesia at 20 mg/kg, po administered 4 hrs after carrageenan-challenge measured after 120 mins (reference value: 31.4 +/- 3.7 g); assay type: functional
Rattus norvegicus [20] = experiment: Antiinflammatory activity in Sprague-Dawley/Wistar rat assessed as decrease in carrageenan-induced hyperalgesia at 40 mg/kg, po administered 4 hrs after carrageenan-challenge measured after 120 mins (reference value: 31.4 +/- 3.7 g); assay type: functional
Rattus norvegicus [21] = experiment: Antiinflammatory activity in Sprague-Dawley/Wistar rat assessed as decrease in carrageenan-induced hyperalgesia at 20 mg/kg, po administered 4 hrs after carrageenan-challenge measured after 30 mins (reference value: 34.8 +/- 3.0 g); assay type: functional
[22] = target: T2, Prostaglandin G/H synthase 2 (Homo sapiens) (UniProt P35354); experiment: Inhibition of COX2 in human whole blood assessed as reduction in LPS-induced PGE2 generation pre-treated prior to LPS-challenge
T2 sequence (whole entry): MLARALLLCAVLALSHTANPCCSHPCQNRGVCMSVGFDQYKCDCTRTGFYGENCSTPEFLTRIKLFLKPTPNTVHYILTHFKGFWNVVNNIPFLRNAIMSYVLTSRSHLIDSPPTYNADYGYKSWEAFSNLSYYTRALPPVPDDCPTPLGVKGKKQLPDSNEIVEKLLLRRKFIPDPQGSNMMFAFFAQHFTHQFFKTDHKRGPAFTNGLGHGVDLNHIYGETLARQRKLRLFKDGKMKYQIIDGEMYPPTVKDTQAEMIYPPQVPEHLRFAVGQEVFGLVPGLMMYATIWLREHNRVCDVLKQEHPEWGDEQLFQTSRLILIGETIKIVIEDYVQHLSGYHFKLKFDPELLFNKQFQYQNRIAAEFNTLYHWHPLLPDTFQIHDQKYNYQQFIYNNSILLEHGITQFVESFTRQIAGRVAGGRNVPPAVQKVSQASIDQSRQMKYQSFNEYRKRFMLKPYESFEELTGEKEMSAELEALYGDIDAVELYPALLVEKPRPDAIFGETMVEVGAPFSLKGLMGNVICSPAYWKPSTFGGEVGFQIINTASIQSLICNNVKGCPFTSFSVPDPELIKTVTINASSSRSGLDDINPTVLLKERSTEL
Outline: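 Heparinized whole blood came from three healthy volunteers pretreated with aspirin 300 mg 48 h before sampling to suppress platelet COX-1. Compounds in DMSO were added at 0.1-300 µM final. Blood was incubated with LPS 10 µg/mL for 24 h at 37 °C. Plasma PGE2 was measured by RIA.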

In the case of `Cc1ccc(-c2cc(C(F)(F)F)nn2-c2ccc(S(N)(=O)=O)cc2)cc1` [CELECOXIB], the Activity (Rattus norvegicus [1]) is reported as 1.45 mL, the Activity (Rattus norvegicus [2]) is reported as 2.35 mL and the Activity (Rattus norvegicus [3]) is reported as 52.9 g. The Activity (Rattus norvegicus [4]) was 41.6 g, the Activity (Rattus norvegicus [5]) was 48.3 g and the Activity (Rattus norvegicus [6]) was 39.8 g. It also gave an Activity (Rattus norvegicus [7]) of 40.7 g, an Activity (Rattus norvegicus [8]) of 44.3 g and a minimal effective dose (Mus musculus) of 3 mg/kg.
With `Cc1c(CCOCCO)cc(-c2ccc(S(C)(=O)=O)cc2)n1-c1ccc(F)cc1` the Activity (Rattus norvegicus [9]) was 58.3 g, the Activity (Rattus norvegicus [10]) was 2.01 mL and the Emax (Aorta) was “inactive”. The inhibition (Bos taurus) was “Dose-dependent effect”, the IC50 [11] was 33 µM and the IC50 [12] was 20 µM. The IC80 [12] was 37.1 µM, the inhibition [12] was “Dose-dependent effect” and the Activity (Rattus norvegicus [13]) was 49.7 g. The IC50 [14] was > 10 µM, the Activity (Rattus norvegicus [15]) was 57.2 g and the Activity (Rattus norvegicus [16]) was 1.95 mL. For the same compound, the Activity (Rattus norvegicus [17]) was 38.7 g, the Activity (Rattus norvegicus [18]) was 51.2 g and the Activity (Rattus norvegicus [19]) was 38.3 g. It also gave an Activity (Rattus norvegicus [20]) of 47.6 g, an Activity (Rattus norvegicus [21]) of 46.8 g and an IC80 [22] of 2.31 µM. For the same compound, the inhibition [22] was “Dose-dependent effect” and the minimal effective dose (Mus musculus) was 40 mg/kg.
